According to ChEMBL document CHEMBL4014276, “Diphenylurea derivatives for combating methicillin- and vancomycin-resistant Staphylococcus aureus” (Eur J Med Chem, 2017):
Values after ≈ are worked out from the molar mass of the structure shown. Active and inactive are the calls of the source. The calls are words filed in the database; no cut-off is given here.

Key:
Staphylococcus aureus [1] = experiment: Bactericidal activity against Staphylococcus aureus RN4220 NRS107 clinical isolate after 18 hrs by broth microdilution method; format: functional; conditions: RN4220 NRS107, 18 h
Procedure, shortened: (§1)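 From MIC wells without visible growth, 5 uL spotted onto Tryptic soy agar, incubated 37 °C for at least 18 h; MBC taken as lowest concentration giving 99.9% growth inhibition.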

Staphylococcus aureus [2] = experiment: Antibacterial activity against methicillin-resistant Staphylococcus aureus USA300 NRS384 clinical isolate after 20 hrs by broth microdilution method; format: functional; conditions: USA300 NRS384, 20 h
Procedure, shortened: (§2)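 CLSI broth microdilution in cation-adjusted Mueller Hinton broth; compounds serially diluted, triplicate samples; 37 °C, 20 h. MIC read visually as lowest concentration with no visible growth; mean of triplicate determinations reported.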

Staphylococcus aureus [3] = experiment: Bactericidal activity against vancomycin-resistant Staphylococcus aureus VRSA4 after 18 hrs by broth microdilution method; format: functional; conditions: VRSA4, 18 h; procedure, shortened: as §1
Staphylococcus aureus [4] = experiment: Antibacterial activity against vancomycin-resistant Staphylococcus aureus VRSA10 after 20 hrs by broth microdilution method; format: functional; conditions: VRSA10, 20 h; procedure, shortened: as §2
Staphylococcus aureus [5] = experiment: Bactericidal activity against methicillin-resistant Staphylococcus aureus USA400 NRS123 clinical isolate assessed as disruption of bacterial membrane by measuring leakage of 280 nM absorbing material at 5 times MIC after 30 mins by spectrophotometric method; format: functional
[6] = Apparent permeability across apical to basolateral side in human Caco2 cells at 10 uM after 2 hrs by LC-MS/MS method; format: ADME, cell-based; conditions: Caco-2
[7] = Efflux ratio of apparent permeability across basolateral to apical over apical to basolateral side in human Caco2 cells at 10 uM after 2 hrs by LC-MS/MS method; format: ADME, cell-based; conditions: Caco-2
[8] = Tmax in naive Sprague-Dawley rat at 50 mg/kg ,po administered via gavage by LC-MS/MS method; format: ADME, organism-based; conditions: in vivo
Procedure, shortened: (§3)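 Male naïve rats, three animals; single oral gavage dose in 5% ethanol, 45% PEG 400, 50% water. Blood drawn into EDTA-K2 tubes over 24 h post dose; plasma protein-precipitated with acetonitrile, parent quantified by LC/MS/MS.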

[9] = AUClast in naive Sprague-Dawley rat at 50 mg/kg ,po administered via gavage by LC-MS/MS method; format: ADME, organism-based; parameters: dose 50 mg/kg, time 0 - last, route oral; conditions: in vivo; procedure, shortened: as §3
[10] = Half life in naive Sprague-Dawley rat at 50 mg/kg ,po administered via gavage by LC-MS/MS method; format: ADME, organism-based; conditions: in vivo; procedure, shortened: as §3
[11] = Mean residence time in naive Sprague-Dawley rat at 50 mg/kg ,po administered via gavage by LC-MS/MS method; format: ADME, organism-based; conditions: in vivo; procedure, shortened: as §3
Staphylococcus aureus [12] = experiment: Bactericidal activity against methicillin-resistant Staphylococcus aureus USA400 infected in mouse J774 cells assessed as reduction in colony forming units at 16 ug/ml after 8 hrs by time kill assay relative to control; parameters: scale not given: the % may be the effect or the level left

Compound `C/C(=N\NC(=N)N)c1ccc(NC(=O)Nc2ccc(OC3CCCCCC3)cc2)cc1` has an MBC (Staphylococcus aureus [1]) of 4 µg/mL (≈ 9.47 µM), an MIC (Staphylococcus aureus [2]) of 2 µg/mL (≈ 4.73 µM) and an MBC (Staphylococcus aureus [3]) of 4 µg/mL (≈ 9.47 µM). The MIC (Staphylococcus aureus [4]) was 8 µg/mL (≈ 18.9 µM), the Activity (Staphylococcus aureus [5]) was “inactive” and the Papp A→B at 2 h, 10 µM [6] was 0.039 ×10⁻⁶ cm/s. It also gave an efflux ratio at 2 h, 10 µM [7] of over 1000, a Tmax [8] of 9.33 h and an AUC(0-t) [9] of 218 ng·h/mL. It also gave a half-life [10] of 16 h, an MRT [11] of 28.4 h and an Activity (Staphylococcus aureus [12]) of 35.7%.
